Measured values from different studies.
Lines come from different studies, so protocols differ.
Target: Cyclin-dependent kinase 2 (CDK2, Homo sapiens, UniProt P24941)
Technique: competition with immobilised ligand

Compound	test	setting	remaining binding
O=C(NCC1CCOCC1)c1n[nH]cc1NC(=O)c1c(F)cccc1F	binding	1 µM	49%
COc1ncc2cc3ccccc3nc2c1C#N	cell-free assay	5 µM	100%
C[C@H]1CCN(c2nccc(-c3cnn4ncccc34)n2)C1	binding	1 µM	95%
C[C@@H]1CN(c2ccc3ncc(-c4ccc5[nH]nc(C6CC6)c5c4)n3n2)C[C@H](C)O1	binding	0.5 µM	84%
O=S(=O)(NC1CCC(c2cc(F)ccc2F)(S(=O)(=O)c2ccc(Cl)cc2)CC1)C(F)(F)F (stereo not shown)	cell-free assay	1 µM	100%
CCN1CCN(Cc2ccc(C(=O)Nc3ccc(C)c(Oc4ccc5c(c4)CC(=O)N5)c3)cc2C(F)(F)F)CC1	binding	1 µM	82%
COc1ccc2c(c1)O[C@H](c1ccc(OC)c(OC)c1)C[C@@H]2NC(=O)C1(c2ccc3c(c2)OC(F)(F)O3)CC1	cell-free assay	1 µM	100%
O=C(NCCCN1CCOCC1)c1ccc(Nc2nccc(-c3cc4ccccc4s3)n2)cc1	binding	1 µM	66%
Cc1cc(C)c(-n2ccn3nc(-c4cccnc4)cc23)cc1NC(=O)c1cc(C#N)cc(S(F)(F)(F)(F)F)c1	cell-free assay	0.1 µM	99%
F[C@@H]1CCN(c2nccc(-c3cnn4ncccc34)n2)C1	binding	1 µM	100%
O=C(NCCCN1CCOCC1)c1ccc(Nc2ncc(Cl)c(-c3ccc(Cl)s3)n2)cc1	binding	1 µM	62%
Nc1cnc(N2CCc3cc(S(=O)(=O)Nc4c(F)cc(Cl)cc4F)cc(N4CCCC4=O)c32)nc1	cell-free assay	1 µM	100%
FC(F)(F)Oc1cccc(-c2cnc3ccc(-c4ccncc4)nn23)c1	cell-free assay	5 µM	81%
Cn1nc(C(F)(F)F)cc1-c1cnc(N2CCc3cc(S(=O)(=O)Nc4c(F)cc(Cl)cc4F)cc(N4CCCC4=O)c32)nc1	cell-free assay	1 µM	100%
O=C(c1ccc(Nc2ncc(Cl)c(-c3ccc(Cl)s3)n2)cc1)N1CCC(N2CCCC2)CC1	binding	1 µM	27%
COc1cnc(Nc2cccc(S(N)(=O)=O)c2)nc1N1CCN(c2ccccc2)CC1	binding	1 µM	98%
